One compound from ChEMBL document CHEMBL4765328 (Eur J Med Chem, 2020) can be followed below.

Data set [1] has as its system HL-60. The data set is described as follows: Potency index, ratio […] for human HL-60 cells assessed as inhibition of cell growth. The class given is functional.
Data set [2] is described as follows: Cytotoxicity against normal human astrocytes assessed as inhibition of cell growth. It counts as cell-based, Astrocyte.
For data set [3], the system named is HeLa. The data set can be described thus: Induction of cell cycle arrest at G2/M phase in human HeLa cells assessed as increase in cyclin B1 expression after 24 to 48 hrs by Western blot analysis. The class given is functional, cell-based. As to conditions: dose 10-50 nM, time 24-48 hrs. The procedure, abridged: (§1)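 HeLa cells treated 24 or 48 h, then washed in cold PBS and lysed in 0.1% Triton X-100/RNase A at 0 °C. Lysates were cleared at 15,000 x g. 10 µg protein was run on SDS-PAGE and blotted to PVDF, blocked in 5% BSA, and probed 2 h at room temperature with primary antibodies. HRP secondary and ECL detection followed; β-actin reprobe served as loading control.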
(A western blot detects proteins with antibodies after separation by electrophoresis.)

Data set [4] concerns HeLa. The data set is described as follows: Induction of apoptosis in human HeLa cells assessed as late apoptotic cells at 10 nM measured after 48 hrs by Annexin V-FITC/propidium iodide staining based flow cytometry (reference value: 6.07 %). The class given is functional. In general terms: In flow cytometry, cells or beads pass a laser one at a time.
Data set [5] relates to EO771. The data set can be described thus: Antitumor activity against mouse E0771 cells implanted in ip dosed C57BL/6 mouse assessed as reduction tumor growth administered every other day. It counts as functional, organism-based. As to conditions: dose 5-15 mg/kg. The procedure, abridged:
(§2)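 Seven-week-old female C57BL/6 mice received 4 x 10^5 E0771 cells orthotopically in the mammary fat pad and were randomized once tumors were palpable. Dosing was ip every other day at 5 or 15 mg/kg, with DMSO vehicle in 100 µL. Caliper volume was V=(D×d²)/2, and tumor weight was taken at endpoint; n=5/group. Analysis used two-way ANOVA with Bonferroni.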

Data set [6] concerns HUVEC. The data set is described as follows: Antivascular activity against HUVEC assessed as inhibition of capillary like tube formation at 100 nM incubated for 1 hr by matrigel based assay. It counts as functional, cell-based. As to conditions: Homo sapiens. The method in brief: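 HUVECs used at passages 1–6 in M200 with low-serum growth supplement. 6 x 10^4 cells seeded on gelled Matrigel (37 °C, 30 min) and left 6 h to form tubes. Preformed networks then treated 1 h at 10 or 100 nM and photographed at five fields per well. Image analysis gave segment length, mesh area and number, covered area and branch points; three independent experiments.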

The subject of data set [7] is HeLa. The data set can be described thus: Induction of mitochondrial membrane potential loss in human HeLa cells assessed as cells with depolarized mitochondrial membrane at 10 nM after 48 hrs by JC-1 dye-based flow cytometric analysis (reference value: 5.7 %). It counts as functional.
Data set [8] concerns Jurkat. The data set is described as follows: Potency index, ratio of CA-4 IC50 to compound IC50 for human Jurkat cells assessed as inhibition of cell growth. It counts as functional.
A short description of data set [9]: Antitumor activity mouse E0771 cells implanted in C57BL/6 mouse assessed as reduction tumor mass at 15 mg/kg, ip administered every other day relative to control. The class given is functional, EO771. Details: scale not given: the % may be the effect or the level left. The procedure, abridged:
as §2

The subject of data set [10] is HeLa. The data set is described as follows: Induction of apoptosis in human HeLa cells assessed as necrotic cells at 10 nM measured after 48 hrs by Annexin V-FITC/propidium iodide staining based flow cytometry (reference value: 2.26 %). The class given is functional.
Data set [11] concerns HeLa. The data set can be described thus: Antiproliferative activity against human HeLa cells assessed as inhibition of cell growth. It counts as functional, cell-based. The method in brief: (§3)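 Growth inhibition of cancer cell lines read from dose-response curves; IC50 as mean ± SEM of at least three independent experiments.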
A short description of data set [12]: Cytotoxicity against PHA-stimulated human PBL assessed as inhibition of cell growth. The class given is cell-based. The settings on record: PHA-stimulated peripheral blood lymphocytes (PBL). The procedure, abridged: (§4)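 Peripheral blood lymphocytes from healthy donors, tested either unstimulated or stimulated with PHA; DMSO ≤0.25% final. Values are mean ± SEM of three separate experiments.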

The species entered for data set [13] is Bos taurus. The data set can be described thus: Inhibition of [3H]colchicine binding to bovine brain tubulin at 5 uM relative to control. The procedure, abridged: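 [3H]colchicine binding to purified tubulin, with tubulin at 0.5 µM and colchicine at 5 µM. Compounds tested at 5 and 0.5 µM. CA-4 was run in contemporaneous experiments for comparison.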
Data set [14] deals with HeLa. The data set is described as follows: Downregulation of MAD-2 expression in human HeLa cells at 10 nM after 24 hrs by Western blot analysis. The class given is functional, cell-based. The method in brief: as §1
The test system of data set [15] is Daoy. The data set is described as follows: Antiproliferative activity against human Daoy cells assessed as inhibition of cell growth. It counts as functional, cell-based. The method in brief:
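Compounds from 10 mM DMSO stocks; final DMSO ≤0.25%. Growth inhibition of cancer cell lines read from dose-response curves; IC50 as mean ± SEM of at least three independent experiments.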

Data set [16] concerns HeLa. The data set can be described thus: Induction of cell cycle arrest in human HeLa cells assessed as accumulation at G2/M phase at 10 nM after 24 hrs by PI staining based flow cytometric analysis. The class given is functional. The method in brief: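 HeLa cells treated 24 h, then fixed in cold 70% ethanol. They were lysed with 0.1% Triton X-100 plus RNase A and stained with PI for flow cytometric DNA content. Means ± SEM of two independent experiments.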

The nature of data set [17]: Toxicity in C57BL/6 mouse implanted with mouse E0771 cells assessed as reduction in body weight at 15 mg/kg, ip administered every other day. The class given is organism-based. The settings on record: in vivo. The method in brief:
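Seven-week-old female C57BL/6 mice received 4 × 10^5 E0771 cells orthotopically into the mammary fat pad. Once tumors were palpable, mice were randomized and given ip injections every other day (15 or 5 mg/kg, or vehicle DMSO; CA-4P 30 mg/kg as reference). Body weight was followed during treatment; n = 5 mice/group.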

Data set [18] can be described thus: Cytotoxicity against human PBL assessed as inhibition of cell growth. It counts as cell-based. The settings on record: peripheral blood lymphocytes (PBL). The method in brief: as §4
Data set [19] concerns HeLa. The data set is described as follows: Induction of microtubule network depolymerization in human HeLa cells assessed as appearance of disorganised microtubules at 50 nM after 24 hrs by immunofluorescence staining based confocal microscopic analysis. The class given is cell-based. The method in brief:
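HeLa cells treated 24 h at 10, 50 or 100 nM. They were then fixed in cold 4% formaldehyde for 15 min and stained with anti-β-tubulin for 2 h at room temperature. Alexa 488 secondary and DAPI counterstain followed; imaged by confocal microscopy at 20X.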

The subject of data set [20] is HeLa. The data set is described as follows: Induction of apoptosis in human HeLa cells assessed as early apoptotic cells at 10 nM measured after 48 hrs by Annexin V-FITC/propidium iodide staining based flow cytometry (reference value: 2.1 %). The class given is functional.
Data set [21] relates to HT-29. The data set is described as follows: Antiproliferative activity against human HT-29 cells assessed as inhibition of cell growth. It counts as functional, cell-based. The method in brief: as §3
The test system of data set [22] is HeLa. The data set is described as follows: Induction of apoptosis in human HeLa cells assessed as viable cells at 10 nM measured after 48 hrs by Annexin V-FITC/propidium iodide staining based flow cytometry (reference value: 89.57 %). The class given is functional. As to conditions: read-out: Activity.
Data set [23] concerns HeLa. The data set is described as follows: Downregulation of MAD-2 expression in human HeLa cells at 10 nM after 48 hrs by Western blot analysis. It counts as functional, cell-based. The method in brief: as §1

Each structure is given as a SMILES string. Calls of active or inactive are those of the source. The calls are words filed in the database; no cut-off is given here.

In general, GI50 refers to the concentration at which growth is held to half of that of the control. By IC50 is commonly meant the concentration that inhibits the measured activity by half. The inhibition is the relative decrease from the control value, in per cent. In the case of `CCOc1ccc2c(C(=O)c3cc(OC)c(OC)c(OC)c3)c(N)oc2c1`, the “Ratio IC50” value in [1] and in data set [8] was 3 in each case. The figures for the concentration for 50% growth inhibition (GI50) in data set [2], in [12] and in data set [18] were more than 10000 nM, more than 10000 nM and 8700 nM, respectively. The Activity result is “Dose-dependent effect” in data set [3]; 23.53% in [4]; “Dose-dependent effect” in [5]; 54.7% in data set [7]; 45.7% in data set [9]; 21.63% in data set [10]. Also, the Activity entry in [17] is on record as “Non-Toxic”; in [20] it was 23.53%. Also, the result in [6], in data set [14], in data set [16], in data set [19] and in [23] was Active. Moreover, the IC50 in [11] was 2.8 nM; in data set [15], 0.005 nM; in data set [21], 2.1 nM. Besides, the inhibition in data set [13] was 99%. In addition, the viability at 0.01 µM in data set [22] came out at 31.3%.
